Source: ChEMBL document CHEMBL1649392, “Synthesis of substituted 3-amino-N-phenyl-1H-indazole-1-carboxamides endowed with antiproliferative activity” (Eur J Med Chem, 2011)
Active and inactive are the calls of the source.

Assays:
OVCAR-8 = experiment: Antiproliferative activity against human OVCAR8 cells after 48 hrs by sulforhodamine B assay; format: functional; settings: OVCAR-8, 48 h
Procedure, shortened: (§1)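 NCI 60-cell-line panel covering nine cancer types (leukemia, non-small cell lung, colon, CNS, melanoma, ovarian, renal, prostate, breast). Compounds were first tested at a single dose, then in a five-dose screen (series starting 0.01, 0.1 …) if they met NCI threshold criteria. Reported per line: GI50 (molar concentration inhibiting 50% net growth), TGI (total growth inhibition) and LC50 (50% net cell death).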

BT-549 = experiment: Antiproliferative activity against human BT549 cells after 48 hrs by sulforhodamine B assay; format: functional; settings: BT-549, 48 h; procedure, shortened: as §1
K562 [1] = experiment: Induction of cell cycle arrest in human K562 cells assessed as decrease in accumulation at S phase at 40 uM after 24 hrs by flow cytometric analysis; format: functional, cell-based
Procedure, shortened: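 K562 myeloblastic leukemia cells cultured 24 h with compound at 20, 40 or 60 µM, or untreated. Cells washed in ice-cold PBS and resuspended at 10⁶/mL in hypotonic propidium iodide (50 µg/mL) with 0.03% Nonidet P-40 in 0.1% sodium citrate. After 30 min, DNA content read by flow cytometry; sub-G0/G1, G0/G1, S and G2/M fractions scored.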

OVCAR-4 = experiment: Antiproliferative activity against human OVCAR4 cells after 48 hrs by sulforhodamine B assay; format: functional; settings: OVCAR-4, 48 h; procedure, shortened: as §1
TK-10 = experiment: Antiproliferative activity against human TK10 cells after 48 hrs by sulforhodamine B assay; format: functional; settings: TK-10, 48 h
Procedure, shortened: (§2)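 NCI 60-cell-line panel screen: single dose 10 µM first, then 5-dose testing (0.01, 0.1, … molar series). For each line, GI50 is the molar concentration giving 50% inhibition of net cell growth, TGI gives total inhibition of net growth, and LC50 gives 50% net cell death. Method follows the NCI DTP protocol.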

HL-60(TB) = experiment: Antiproliferative activity against human HL-60(TB) cells after 48 hrs by sulforhodamine B assay; format: functional; settings: HL-60, 48 h
Procedure, shortened: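 Tested by the National Cancer Institute in its full tumour cell panel covering nine cancer types, including leukemia. Compounds were first screened at a single dose. Those passing the preset inhibition threshold then went to a 5-dose screen. GI50 is the molar concentration giving 50% inhibition of net cell growth; TGI and LC50 were also derived.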

HCT-116 = experiment: Antiproliferative activity against human HCT116 cells after 48 hrs by sulforhodamine B assay; format: functional; settings: HCT-116, 48 h; procedure, shortened: as §1
UO-31 = experiment: Antiproliferative activity against human UO31 cells after 48 hrs by sulforhodamine B assay; format: functional; settings: UO-31, 48 h; procedure, shortened: as §2
NCI-H23 = experiment: Antiproliferative activity against human NCI-H23 cells after 48 hrs by sulforhodamine B assay; format: functional; settings: NCI-H23, 48 h; procedure, shortened: as §1
CCRF-CEM = experiment: Antiproliferative activity against human CCRF-CEM cells after 48 hrs by sulforhodamine B assay; format: functional; procedure, shortened: as §1
MCF7 = experiment: Antiproliferative activity against human MCF7 cells after 48 hrs by sulforhodamine B assay; format: functional; settings: MCF7, 48 h; procedure, shortened: as §1
LOX IMVI = experiment: Antiproliferative activity against human LOXIMVI cells after 48 hrs by sulforhodamine B assay; format: functional; procedure, shortened: as §1
786-0 = experiment: Antiproliferative activity against human 786-0 cells after 48 hrs by sulforhodamine B assay; format: functional; settings: 786-0, 48 h; procedure, shortened: as §1
EKVX = experiment: Antiproliferative activity against human EKVX cells after 48 hrs by sulforhodamine B assay; format: functional; procedure, shortened: as §1
OVCAR-3 = experiment: Antiproliferative activity against human OVCAR3 cells after 48 hrs by sulforhodamine B assay; format: functional; settings: OVCAR-3, 48 h; procedure, shortened: as §1
SK-MEL-5 = experiment: Antiproliferative activity against human SK-MEL-5 cells after 48 hrs by sulforhodamine B assay; format: functional; settings: SK-MEL-5, 48 h; procedure, shortened: as §1
NCI-H226 = experiment: Antiproliferative activity against human NCI-H226 cells after 48 hrs by sulforhodamine B assay; format: functional; settings: NCI-H226, 48 h; procedure, shortened: as §1
SF-539 = experiment: Antiproliferative activity against human SF539 cells after 48 hrs by sulforhodamine B assay; format: functional; settings: SF-539, 48 h; procedure, shortened: as §1
MDA-MB-435 = experiment: Antiproliferative activity against human MDA-MB-435 cells after 48 hrs by sulforhodamine B assay; format: functional; settings: MDA-MB-435, 48 h; procedure, shortened: as §1
U-251 = experiment: Antiproliferative activity against human U251 cells after 48 hrs by sulforhodamine B assay; format: functional; settings: U-251, 48 h; procedure, shortened: as §2
SW-620 = experiment: Antiproliferative activity against human SW620 cells after 48 hrs by sulforhodamine B assay; format: functional; settings: SW-620, 48 h; procedure, shortened: as §2
K562 [2] = experiment: Antiproliferative activity against human K562 cells after 48 hrs by sulforhodamine B assay; format: functional; settings: K562, 48 h; procedure, shortened: as §1
A549 = experiment: Antiproliferative activity against human A549 cells after 48 hrs by sulforhodamine B assay; format: functional; settings: A549, 48 h; procedure, shortened: as §1
NCI/ADR-RES = experiment: Antiproliferative activity against human NCI/ADR-RES cells after 48 hrs by sulforhodamine B assay; format: functional; procedure, shortened: as §1
HT-29 = experiment: Antiproliferative activity against human HT-29 cells after 48 hrs by sulforhodamine B assay; format: functional; settings: HT-29, 48 h; procedure, shortened: as §1
MOLT-4 = experiment: Antiproliferative activity against human MOLT4 cells after 48 hrs by sulforhodamine B assay; format: functional; settings: MOLT-4, 48 h; procedure, shortened: as §1
M14 = experiment: Antiproliferative activity against human M14 cells after 48 hrs by sulforhodamine B assay; format: functional; settings: M14, 48 h; procedure, shortened: as §1
MDA-MB-231 = experiment: Antiproliferative activity against human MDA-MB-231 cells after 48 hrs by sulforhodamine B assay; format: functional; settings: MDA-MB-231, 48 h; procedure, shortened: as §1
[3] = read-out: LC50 (the source's name)

Nc1nn(C(=O)Nc2ccc(Cc3ccccc3)cc2)c2ccc(Cl)cc12
GI50 (OVCAR-8): 14.9 µM | TGI (OVCAR-8): > 100 µM | CC50 (OVCAR-8; [3]): > 100 µM | GI50 (BT-549): 5.88 µM | TGI (BT-549): 44 µM | CC50 (BT-549; [3]): > 100 µM | Activity (K562 [1]): Active | GI50 (OVCAR-4): 5.73 µM | TGI (OVCAR-4): 34.3 µM | CC50 (OVCAR-4; [3]): > 100 µM | GI50 (TK-10): 15.6 µM | TGI (TK-10): 38.7 µM | CC50 (TK-10; [3]): 96.3 µM | GI50 (HL-60(TB)): 2.62 µM | TGI (HL-60(TB)): 42.1 µM | CC50 (HL-60(TB); [3]): > 100 µM | GI50 (HCT-116): 0.467 µM | LC50 (concentration causing 50% net cell death) (HCT-116): 77.2 µM | TGI (HCT-116): 25.1 µM | GI50 (UO-31): 3.12 µM | TGI (UO-31): 84.5 µM | CC50 (UO-31; [3]): > 100 µM | GI50 (NCI-H23): 5.34 µM | TGI (NCI-H23): 68.4 µM | CC50 (NCI-H23; [3]): > 100 µM | GI50 (CCRF-CEM): 1.23 µM | LC50 (concentration causing 50% net cell death) (CCRF-CEM): > 100 µM | TGI (CCRF-CEM): 34.4 µM | GI50 (MCF7): 0.395 µM | TGI (MCF7): 18.8 µM | CC50 (MCF7; [3]): 84 µM | GI50 (LOX IMVI): 0.0503 µM | LC50 (concentration causing 50% net cell death) (LOX IMVI): 53.2 µM | TGI (LOX IMVI): 18.4 µM | GI50 (786-0): 3.92 µM | TGI (786-0): 28.2 µM | CC50 (786-0; [3]): 94.4 µM | GI50 (EKVX): 3.19 µM | TGI (EKVX): 97.6 µM | CC50 (EKVX; [3]): > 100 µM | GI50 (OVCAR-3): 6.66 µM | TGI (OVCAR-3): 20.8 µM | CC50 (OVCAR-3; [3]): 48.2 µM | GI50 (SK-MEL-5): 0.283 µM | TGI (SK-MEL-5): 21.1 µM | CC50 (SK-MEL-5; [3]): 80.2 µM | GI50 (NCI-H226): 15.4 µM | TGI (NCI-H226): 66.7 µM | CC50 (NCI-H226; [3]): > 100 µM | GI50 (SF-539): 1.51 µM | TGI (SF-539): 11.5 µM | CC50 (SF-539; [3]): 38.8 µM | GI50 (MDA-MB-435): 0.0813 µM | TGI (MDA-MB-435): > 100 µM | CC50 (MDA-MB-435; [3]): > 100 µM | GI50 (U-251): 12.5 µM | LC50 (concentration giving 50% net cell death) (U-251): 58.4 µM | TGI (U-251): 27 µM | GI50 (SW-620): 0.0565 µM | TGI (SW-620): 76.5 µM | CC50 (SW-620; [3]): > 100 µM | GI50 (K562 [2]): 0.0357 µM | LC50 (concentration causing 50% net cell death) (K562 [2]): > 100 µM | TGI (K562 [2]): 14.7 µM | GI50 (A549): 2.52 µM | TGI (A549): > 100 µM | CC50 (A549; [3]): > 100 µM | GI50 (NCI/ADR-RES): 11 µM | TGI (NCI/ADR-RES): 39.1 µM | CC50 (NCI/ADR-RES; [3]): > 100 µM | GI50 (HT-29): 1.15 µM | LC50 (concentration giving 50% net cell death) (HT-29): 79.1 µM | TGI (HT-29): 24 µM | GI50 (MOLT-4): 2.41 µM | TGI (MOLT-4): 55.3 µM | CC50 (MOLT-4; [3]): > 100 µM | GI50 (M14): 0.0888 µM | TGI (M14): 14 µM | CC50 (M14; [3]): > 100 µM | GI50 (MDA-MB-231): 5.33 µM | TGI (MDA-MB-231): 37.6 µM | CC50 (MDA-MB-231; [3]): > 100 µM
